Assay [1] concerns SW-620. As to the kind of experiment: Growth inhibition against human SW620 cells assessed as total growth inhibitory concentration incubated for 48 hrs by sulforhodamine B assay. It is filed as functional. In general terms: Sulforhodamine B stains cellular protein and so reports cell mass.
Assay [2] relates to NCI/ADR-RES. The assay is described as follows: Antiproliferative activity against human NCI/ADR-RES cells assessed as cell growth at 0.0001 M incubated for 48 hrs by SRB assay relative to control. It is filed as functional. The conditions noted are these: read-out: Activity.
Assay [3] has as its system UACC-62. The assay is described as follows: Growth inhibition against human UACC-62 cells assessed as total growth inhibitory concentration incubated for 48 hrs by sulforhodamine B assay. It is filed as functional.
For assay [4], the system named is MCF7. As to the kind of experiment: Antiproliferative activity against human MCF7 cells assessed as cell growth at 0.00000001 M incubated for 48 hrs by SRB assay relative to control. The assay is classed as functional. The following applies: dose 10 nM, read-out: Activity.
The test system of assay [5] is SW-620. As to the kind of experiment: Antiproliferative activity against human SW620 cells assessed as cell growth at 0.00001 M incubated for 48 hrs by SRB assay relative to control. It is filed as functional. The conditions noted are these: read-out: Activity.
Assay [6] has as its system BT-549. As to the kind of experiment: Antiproliferative activity against human BT-549 cells assessed as cell growth at 0.0001 M incubated for 48 hrs by SRB assay relative to control. The following applies: read-out: Activity. It is filed as functional. An outline of the steps: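 NCI-60 five-dose screen over 10^-4–10^-8 M (10-fold dilutions). Cells grown in RPMI 1640 with 5% FBS and 2 mM L-glutamine, seeded at 5,000–40,000 cells/well and preincubated 24 h. Drug from DMSO stock, 48 h at 37 °C, 5% CO2. Adherent cells TCA-fixed and stained with 0.4% SRB; A515 read. Percent growth = (Ti−Tz)/(C−Tz)×100, or (Ti−Tz)/Tz×100 when Ti<Tz.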

For assay [7], the system named is Calf thymus DNA. The assay is described as follows: Binding affinity to calf thymus DNA assessed as fluorescence quenching intensity at 5 uM at temperature of 318 K by fluorescence spectroscopic method relative to control. It is filed as nucleic-acid assay. The following applies: Bos taurus.
Assay [8] deals with HL-60. The assay is described as follows: Antiproliferative activity against human HL-60 cells assessed as cell growth at 0.0001 M incubated for 48 hrs by SRB assay relative to control. The following applies: read-out: Activity. The assay is classed as functional. Summed up:
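NCI-60 five-dose screen (10^-4 to 10^-8 M). Cells grown in RPMI 1640 with 5% FBS and 2 mM L-glutamine, plated at 5,000-40,000 cells/well and preincubated 24 h. Drug given from DMSO stock, then 48 h at 37 °C, 5% CO2. For adherent lines, cells fixed with cold TCA, SRB-stained and read at 515 nm. Percent growth taken against time-zero and untreated control.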

Assay [9] relates to Calf thymus DNA. As to the kind of experiment: Binding affinity to calf thymus DNA assessed as DNA intercalation by measuring Stem-Volmer quenching constant at temperature of 308 K by fluorescence spectroscopic method. It is filed as nucleic-acid assay. The conditions noted are these: Bos taurus.
Assay [10] has as its system SF-295. As to the kind of experiment: Antiproliferative activity against human SF-295 cells assessed as cell growth inhibition by measuring lethal concentration incubated for 48 hrs by sulforhodamine B assay. It is filed as functional. The following applies: read-out: LC50 (the source's name).
Assay [11] deals with MOLT-4. The assay is described as follows: Antiproliferative activity against human MOLT-4 cells assessed as cell growth at 0.00001 M incubated for 48 hrs by SRB assay relative to control. It is filed as functional. The following applies: read-out: Activity.
Assay [12] concerns OVCAR-3. As to the kind of experiment: Antiproliferative activity against human OVCAR-3 cells assessed as cell growth at 0.000001 M incubated for 48 hrs by SRB assay relative to control. It is filed as functional. The conditions noted are these: read-out: Activity.
The test system of assay [13] is UACC-257. As to the kind of experiment: Antiproliferative activity against human UACC-257 cells assessed as cell growth inhibition by measuring lethal concentration incubated for 48 hrs by sulforhodamine B assay. The assay is classed as functional. The following applies: read-out: LC50 (the source's name). An outline of the steps: (§1)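 NCI-60 five-dose screen (10^-4 to 10^-8 M, 10-fold dilutions; DMSO stocks). Cells in RPMI 1640 with 5% FBS and 2 mM L-glutamine, preincubated 24 h, then exposed 48 h at 37 °C, 5% CO2. Fixed with cold TCA, stained with 0.4% SRB, absorbance read at 515 nm. Time-zero plates used as reference. LC50 taken from [(Ti-Tz)/Tz]×100 […].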

The test system of assay [14] is Malme-3M. As to the kind of experiment: Growth inhibition against human Malme-3M cells assessed as total growth inhibitory concentration incubated for 48 hrs by sulforhodamine B assay. The assay is classed as functional.
Assay [15] relates to SK-MEL-2. The assay is described as follows: Antiproliferative activity against human SK-MEL-2 cells assessed as cell growth at 0.0000001 M incubated for 48 hrs by SRB assay relative to control. The assay is classed as functional. The following applies: dose 100 nM, read-out: Activity.
Assay [16] relates to Calf thymus DNA. As to the kind of experiment: Binding affinity to calf thymus DNA assessed as DNA intercalation by measuring Stem-Volmer quenching constant at temperature of 318 K by fluorescence spectroscopic method. The assay is classed as nucleic-acid assay. The conditions noted are these: Bos taurus.
Assay [17] relates to MDA-MB-435. The assay is described as follows: Antiproliferative activity against human MDA-MB-435 cells assessed as cell growth at 0.00000001 M incubated for 48 hrs by SRB assay relative to control. It is filed as functional. The conditions noted are these: dose 10 nM, read-out: Activity.
Assay [18] concerns UACC-257. The assay is described as follows: Antiproliferative activity against human UACC-257 cells assessed as cell growth at 0.0000001 M incubated for 48 hrs by SRB assay relative to control. The conditions noted are these: dose 100 nM, read-out: Activity. It is filed as functional.
The test system of assay [19] is NCI-H226. The assay is described as follows: Antiproliferative activity against human NCI-H226 cells assessed as cell growth at 0.00001 M incubated for 48 hrs by SRB assay relative to control. It is filed as functional. The conditions noted are these: read-out: Activity.
In assay [20] the test system is RXF 393. The assay is described as follows: Growth inhibition against human RXF 393 cells incubated for 48 hrs by sulforhodamine B assay. The assay is classed as functional.
Assay [21] relates to OVCAR-8. As to the kind of experiment: Antiproliferative activity against human OVCAR-8 cells assessed as cell growth at 0.000001 M incubated for 48 hrs by SRB assay relative to control. The following applies: read-out: Activity. It is filed as functional.
In assay [22] the test system is SNB-75. As to the kind of experiment: Antiproliferative activity against human SNB-75 cells assessed as cell growth inhibition by measuring lethal concentration incubated for 48 hrs by sulforhodamine B assay. The following applies: read-out: LC50 (the source's name). It is filed as functional. Summed up: as §1
The subject of assay [23] is SN12C. The assay is described as follows: Antiproliferative activity against human SN12C cells assessed as cell growth at 0.0001 M incubated for 48 hrs by SRB assay relative to control. The following applies: read-out: Activity. It is filed as functional.
Assay [24] deals with TK-10. As to the kind of experiment: Antiproliferative activity against human TK-10 cells assessed as cell growth at 0.0000001 M incubated for 48 hrs by SRB assay relative to control. The assay is classed as functional. The following applies: dose 100 nM, read-out: Activity.
The test system of assay [25] is Malme-3M. The assay is described as follows: Antiproliferative activity against human Malme-3M cells assessed as cell growth inhibition by measuring lethal concentration incubated for 48 hrs by sulforhodamine B assay. It is filed as functional. The following applies: read-out: LC50 (the source's name).
The subject of assay [26] is LOX IMVI. The assay is described as follows: Antiproliferative activity against human LOX IMVI cells assessed as cell growth inhibition by measuring lethal concentration incubated for 48 hrs by sulforhodamine B assay. The following applies: read-out: LC50 (the source's name). It is filed as functional.
Assay [27] relates to MDA-MB-231. As to the kind of experiment: Antiproliferative activity against human MDA-MB-231 cells assessed as cell growth at 0.0000001 M incubated for 48 hrs by SRB assay relative to control. The assay is classed as functional. The following applies: dose 100 nM, read-out: Activity.
The subject of assay [28] is NCI-H226. The assay is described as follows: Antiproliferative activity against human NCI-H226 cells assessed as cell growth at 0.000001 M incubated for 48 hrs by SRB assay relative to control. The following applies: read-out: Activity. The assay is classed as functional.
The test system of assay [29] is KM12. The assay is described as follows: Antiproliferative activity against human KM12 cells assessed as cell growth at 0.000001 M incubated for 48 hrs by SRB assay relative to control. It is filed as functional. The following applies: read-out: Activity.
The subject of assay [30] is OVCAR-5. As to the kind of experiment: Growth inhibition against human OVCAR-5 cells incubated for 48 hrs by sulforhodamine B assay. The assay is classed as functional.
The subject of assay [31] is NCI/ADR-RES. As to the kind of experiment: Growth inhibition against human NCI/ADR-RES cells assessed as total growth inhibitory concentration incubated for 48 hrs by sulforhodamine B assay. It is filed as functional.
Assay [32] relates to SF-295. The assay is described as follows: Growth inhibition against human SF-295 cells assessed as total growth inhibitory concentration incubated for 48 hrs by sulforhodamine B assay. The assay is classed as functional.
Assay [33] has as its system OVCAR-4. As to the kind of experiment: Growth inhibition against human OVCAR-4 cells incubated for 48 hrs by sulforhodamine B assay. It is filed as functional.

Some results are limits rather than exact numbers.

Regarding `COc1ccc(-c2cn3ccnc3c(-c3ccc4ncn(C5CCCCC5)c4c3)n2)cc1`, the concentration for total growth inhibition (TGI) in assay [1], in [3] and in [14] was above 100 µM throughout. The growth at 100 µM in assay [2] is 3%; in assay [6] it was -6%; in assay [8], -7%; in assay [23] it was 31%. Also, the growth at 0.01 µM in assay [4] was found to be 88%; in assay [17] it was 92%. Besides, the growth at 10 µM worked out at 29% in [5], 13% in [11] and 25% in assay [19]. Moreover, the Activity in assay [7] was determined as 60%. In addition, the KSV in assay [9] is 1.68 10^4/M; in [16] it was 0.73 10^4/M. Also, the CC50 in assay [10], in assay [13], in [22], in assay [25] and in assay [26] was above 100 µM each time. Moreover, the growth at 1 µM was determined as 19% in assay [12], 92% in assay [21], 73% in assay [28] and 57% in assay [29]. Also, the growth at 0.1 µM was found to be 92% in assay [15], 104% in assay [18], 88% in assay [24] and 101% in assay [27]. This compound registered a GI50 in assay [20] of 1.3 µM.
As for `c1ccc(Cn2cnc3ccc(-c4nc(-c5ccc6c(c5)ncn6C5CCCCC5)cn5ccnc45)cc32)cc1`, the growth at 0.01 µM was 86% in assay [4] and 91% in [17]. Besides, the figures for the growth at 100 µM in assay [6] and in assay [8] were -68% and -18%, respectively. Further, the results for the concentration for 50% growth inhibition (GI50) in [30], in assay [20] and in assay [33] were 2.64 µM, 1.22 µM and 3.06 µM, respectively. Also, the growth at 1 µM in assay [12] was found to be 94%; in [21], 102%; in assay [28] it was 95%; in assay [29], 93%. The growth at 0.1 µM is 90% in [15], 105% in [18], 84% in assay [24] and 98% in assay [27]. Also, the figures for the concentration for total growth inhibition (TGI) in assay [31] and in assay [32] were 5.43 µM and 2.98 µM, respectively. In addition, the CC50 in assay [25] is above 100 µM.

A word on the TGI: it is the concentration at which net growth stops. What is called GI50 is the concentration at which growth is held to half of that of the control. Read a high GI50 as lower sensitivity of the cells.

The values above are taken from ChEMBL document CHEMBL5247578, “Effective synthesis of benzimidazoles-imidazo[1,2-a]pyrazine conjugates: A comparative study of mono-and bis-benzimidazoles for antitumor activity” (Eur J Med Chem, 2019).
